Results from PMC3929337 (Biochemistry, 2014).

Assays:
[1] = tested on: Aβ peptide variants in PS1 mutant-expressing cell lines; conditions: cited from earlier work
[2] = tested on: Notch 1 receptor (NΔE) proteolysis, NICD; experiment: Cell-based Notch proteolytic processing assay; set-up: species or system human; conditions: H4-APP751/NΔE cells, 24 h; lowest concentration tested
In short: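 H4 human neuroglioma cells stably overexpressing human APP751 were transfected with Myc-tagged NΔE Notch and treated for a further 24 h with serially diluted test compound, DMSO vehicle, or a dipeptidic γ-secretase inhibitor as positive control. Concentrations ranged up to 30 μM. Cells were harvested 48 h post-transfection. Lysates were Western blotted with anti-Myc for NΔE/NICD, an APP C-terminal antibody for holo-APP, C99 and C83, and anti-β-actin as loading control.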

CC(C)CC[C@H](c1ccc(Cl)cc1)N1CC[C@@H](CC(=O)O)C[C@H]1c1ccc(C(F)(F)F)cc1 [GSM-1]
effect on Aβ peptide variants, G384A PS1 mutant ([1]; G384A PS1 mutant): effectively lowered Aβ42, Aβ40, and Aβ37
effect on Aβ38 levels, PS1 mutants L166P and N135S ([1]; PS1 mutants L166P and N135S): increases in Aβ38 levels
inhibition of Aβ42, PS1 mutants L166P and N135S ([1]; PS1 mutants L166P and N135S): resistant

COc1cc(/C=C2\CCCN([C@@H](C)c3ccc(F)cc3)C2=O)ccc1-n1cnc(C)c1 [Eisai]
effects on Aβ38 and Aβ42 in PS1 mutant cell lines [1]: behaved like the “TorreyPines” compound

C[C@H](NC(=O)Cc1cc(F)cc(F)c1)C(=O)NC(C(=O)OC(C)(C)C)c1ccccc1 (stereo partly drawn) [DAPT, N-[N-(3,5-difluorophenacetyl)-L-alanyl]-S-phenylglycine tert-butyl ester]
concentration at which inhibition of NICD occurred [2]: ≤ 300 nM
